Experimental data from PubChem BioAssay AID504829 (Southern Research Specialized Biocontainment Screening …, 2011).

Tested on: HEp-2 RSV CPE, time of addition, CellTiter-Glo viability
Test: HEp-2 viability after RSV infection, timed dosing – cell-based, time of addition, mechanism study for RSV inhibitor project (AID 504829)
Details: at 25 µM, stronger effect = higher value
Procedure, shortened: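 Read-out basis: percent viable HEp-2 cells for each compound addition time / System: HEp-2 human cell line, virus-infected / Measured by: ATP-based luminescence with CellTiter-Glo reagent / Reagent: respiratory syncytial virus Long strain infection, MOI 0.12 / Incubation: compound addition from 1 h before to 24 h after infection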

[1] = measured here: added 1 h before infection
[2] = measured here: added 1 h post infection
[3] = measured here: added 7 h post infection
[4] = measured here: added 21 h post infection
[5] = measured here: added 24 h post infection

| SMILES | viability (protection from CPE) [%] | viability [1] [%] | viability [2] [%] | viability [3] [%] | viability [4] [%] | viability [5] [%] |
| --- | --- | --- | --- | --- | --- | --- |
| COc1ccc(C)c(NC(=O)[C@@H]2CCCN2S(=O)(=O)c2cccc3cccnc23)c1 | 81.8 | 90.4 | 63.3 | 52.1 | 34.3 | 24.8 |
| Cc1ccc(NC(=O)[C@@H]2CCCN2S(=O)(=O)c2cccc3cccnc23)c(C)c1 | 77.1 | 87.5 | 56 | 51.8 | 29 | 23.1 |
| Cc1ccc(C)c(NC(=O)[C@@H]2CCCN2S(=O)(=O)c2cccc3cccnc23)c1 | 91.4 | 91.6 | 61.7 | 49.6 | 35.1 | 27.7 |
